Sampled rows, rich in hits. Any-hit rate of the full collection: about 3.8%.
Beta cell apopt: blocks beta cell apoptosis; hit rate 0.8% among 300,000; protection from apoptosis, % (no concentration beside the values); INS-1E cytokine-induced death, ATP luminescence, 48 h; percent of positive-control rescue, neutral wells zero; AID 435005;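 active means Every replicate reaches about 75%, or at least half do and their mean reaches it too, limit read from the data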;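 further: higher means more ATP so stronger rescue from cytokine killing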
ANO1 block: blocks the mouse calcium-activated chloride channel TMEM16A | normalized B-score (activity score, 25-100; higher = stronger inhibition) at 10 µM | hit rate 1.2% among 310,000 | HEK293 TMEM16A/YFP iodide influx fluorescence, ionomycin | AID 588511 | Q8BHY3;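 active means ratio plate-corrected score three or more library SD toward inhibition, starting fluorescence score within five deviations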;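 further: score derived from kinetic fluorescence span divided by baseline fluorescence per well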
MC4R antagonist: antagonists of human melanocortin 4 receptor (MC4R). MC4R-expressing cells, MTII-stimulated cAMP, LANCE TR-FRET. hit rate 0.48% among 360,000. inhibition, % at 6.5 µM. P32245;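 active means inhibition above its plate's cutoff, the mean of tested wells on that plate plus 3 SD, cut at about 29% in these data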
Target sequence (P32245 whole entry, looked up): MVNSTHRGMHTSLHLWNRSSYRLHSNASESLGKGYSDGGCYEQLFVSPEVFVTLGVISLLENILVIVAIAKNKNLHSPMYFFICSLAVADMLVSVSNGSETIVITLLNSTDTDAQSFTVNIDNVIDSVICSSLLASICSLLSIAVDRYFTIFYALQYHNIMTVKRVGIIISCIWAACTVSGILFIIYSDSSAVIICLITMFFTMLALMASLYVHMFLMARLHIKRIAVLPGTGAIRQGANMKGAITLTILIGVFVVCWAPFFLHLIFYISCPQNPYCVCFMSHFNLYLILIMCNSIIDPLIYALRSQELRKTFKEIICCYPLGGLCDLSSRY
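System: U2OS cells stably expressing human melanocortin 4 receptor (MC4R). Reagent: Melanotan II challenge after compound preincubation. Doses: 6.5 µM. Times: 30-min compound, 1-h challenge, 1-h detection, room temperature. Measured by: TR-FRET with Eu-cAMP and labeled anti-cAMP, 671 nm. Replicates: singlicate.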
TMEM16A act: activators or potentiators of mouse TMEM16A chloride channel; Q8BHY3; HEK293 TMEM16A/YFP-H148Q/I152L, iodide quench fluorescence; active compounds read low; B-score at 10 µM; hit rate 0.3% among 340,000;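 active means fluorescence-ratio B-score plate-corrected deviation score at least 3 library SD below zero, with starting fluorescence score within 5 deviations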;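 further: channel opened by trigger with iodide after compound preincubation; score built on the fluorescence ratio of max minus min over baseline; more negative score means more quench and so TMEM16A activation or potentiation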
CSC inhib: cancer stem cell inhibition. hit rate 1.1% among 300,000. inhibition, % at 7.5 µM. cancer stem cell-like cells viability, luminescence. AID 2717; in the data active means inhibition above about 75%; tested in HMLE shEcad cells
MC4R barr agon: agonists of human melanocortin 4 receptor (MC4R) beta-arrestin. AID 540308. hit rate 0.98% among 360,000. activation, % at 8.9 µM. U2OS MC4R beta-arrestin complementation, luminescence; percent of melanotan II response, DMSO zero;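 active means activation above a per-plate cutoff, the mean activation of sample wells on that plate plus 3 SD, cut at about 8% in these data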
MC4R barr conf: human MC4R beta-arrestin agonism confirmation | U2OS MC4R beta-arrestin recruitment, luminescence; scaled DMSO 0%, Melanotan II 100% | hit rate 31% among 2,400 | shares compounds with MC4R barr agon | activation, % at 8.9 µM | AID 602192;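 active means mean activation across replicates above the hit cutoff set in the earlier primary screen, cut at about 8% in these data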
MOR DOR agonist: counter-screen for MC4R agonists: agonists of mu-delta opioid heterodimer; shares compounds with MC4R barr agon; U2OS PathHunter beta-arrestin, beta-gal luminescence; percent of deltorphin B response, DMSO zero; AID 602194; activation, % at 9.2 µM; hit rate 5.8% among 2,400;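 active means mean activation across replicates exceeds the hit threshold derived in the earlier primary screen, cut at about 18% in these data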
TMEM16A reconf: reconfirmed blocker of mouse TMEM16A calcium-activated chloride channel; HEK293 TMEM16A/YFP-H148Q, iodide quench fluorescence; ionomycin added to raise cell calcium; inhibition, % at 10 µM; shares compounds with ANO1 block; hit rate 39% among 2,300;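 active means mean duplicate percent inhibition, scaled so buffer wells are 0 and the reference blocker 100, over three buffer SD above buffer mean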
HEK293 Ca mobil: calcium mobilization counter-screen hit for TMEM16A inhibitor series; shares compounds with ANO1 block; TMEM16A/YFP HEK293, Fluo4 calcium mobilization; calcium response (% of ionomycin), % at 10 µM; hit rate 2% among 2,300; AID 652231;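 active means duplicate-averaged calcium signal over 20% of the ionomycin maximum, relative to buffer baseline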;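 further: each well's signal is peak minus trough fluorescence divided by its pre-addition baseline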
YFP-HEK293 quench: acts in parental YFP-HEK293 cells lacking TMEM16A, counter-screen; shares compounds with ANO1 block; iodide YFP quench, ionomycin; YFP ratio F(max-min)/F0 at 10 µM; 2,300 tested, under 10 active; AID 652233;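 active means yellow fluorescent protein signal ratio exceeding the buffer control mean by over 5 SD of those controls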;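 further: ratio is mean of duplicate wells from kinetic YFP trace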
ClC-1 inh: blocks the rat ClC-1 voltage-dependent chloride channel. shares compounds with ANO1 block. CHO ClC-1-YFP, iodide influx fluorescence quench; iodide control reads 0, buffer control 100. ratio percent, % at 10 µM. 2,300 tested, under 10 active. AID 652236;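 active means duplicate-mean ratio percent above the mean of iodide-only control wells, which defines zero, plus 5 of their SD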;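 further: higher percent means stronger block of ClC-1 iodide influx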
Large screens that a line does not name were inactive (follow-up assays come after a bar, where shown).

O=C(Nc1ccc(OC(=O)N2CCCCC2)cc1)N1CCOCC1	none
CC1CCC(C(C)C)C(OC(=O)Cn2c(COc3ccccc3)[n+](C)c3ccccc32)C1 (centres undefined)	Beta cell apopt 106, CSC inhib 98, MC4R barr agon 29 | MC4R barr conf 10 | MOR DOR agonist inactive
Cc1ccc(N)c(C(=O)c2ccc(Br)cc2)c1	ANO1 block 100 | TMEM16A reconf inactive | HEK293 Ca mobil inactive | YFP-HEK293 quench inactive | ClC-1 inh inactive
CC(C)CCNC(=O)c1c(N)n(Cc2ccc3c(c2)OCO3)c2nc3ccccc3nc12	MC4R barr agon 13 | MC4R barr conf 8.4 | MOR DOR agonist inactive
CCc1sc(C(=O)N2CCC3(CC2)OCCO3)cc1Br	ANO1 block 100 | TMEM16A reconf inactive | HEK293 Ca mobil inactive | YFP-HEK293 quench inactive | ClC-1 inh inactive
C1CCC2S[C@H]3CCCCC3NC2C1 (some centres undefined)	none (no result: Beta cell apopt)
COc1ccccc1OP(=O)(Nc1ccc(Br)cc1)Oc1ccccc1OC	MC4R barr agon 18 | MC4R barr conf inactive | MOR DOR agonist inactive
CCCNC(=O)c1c(N)n(Cc2ccc3c(c2)OCO3)c2nc3ccccc3nc12	none
O=C1OCCC1NC1=NCCC1 (centres undefined)	none
COC(=O)C1=C(c2ccc(C(C)=O)cc2)C[C@@H]2CC[C@H]1N2C(=O)NCCO	none (no result: ANO1 block)
O=C(Oc1c(Cl)cc(Cl)c2ccccc12)N1CCCCC1	ANO1 block 100 | TMEM16A reconf inactive | HEK293 Ca mobil inactive | YFP-HEK293 quench inactive | ClC-1 inh inactive
CS(=O)(=O)c1ccc(C2=C(CNC(=O)c3ccncc3)[C@H]3CC[C@@H](C2)N3CCOc2ccccc2)cc1	none (no result: Beta cell apopt, ANO1 block, TMEM16A act, CSC inhib)
CC(C)CNC(=O)c1c(N)n(Cc2ccc3c(c2)OCO3)c2nc3ccccc3nc12	MC4R barr agon 11 | MC4R barr conf 9.2 | MOR DOR agonist inactive
O=C1NCCCCC1(Cl)Cl	none (no result: Beta cell apopt, ANO1 block, CSC inhib)
CSCCC(N=Cc1c(O)n(-c2ccc(Cl)cc2)c(=O)[nH]c1=O)C(=O)OC(C)(C)C (centres undefined)	none
O=c1c2ccccc2nc(/C=C/c2ccccc2O)n1-c1ccccc1O	none
O=[N+]([O-])c1ccc(N(CCO)CCO)c2c1no[n+]2[O-]	none (no result: Beta cell apopt, ANO1 block, TMEM16A act, CSC inhib)
CCOc1ccc(-n2c(O)c(/C=C3\C=Nc4ccccc43)c(=O)[nH]c2=O)cc1	none | TMEM16A reconf 22% | HEK293 Ca mobil 40% | YFP-HEK293 quench inactive | ClC-1 inh inactive
C#C[C@]1(O)CC[C@H]2[C@@H]3CCC4=Cc5nc6nc7ccccc7n6cc5C[C@]4(C)[C@H]3CC[C@@]21C	none
CC1CCN(CCc2nc3ccccc3[nH]2)CC1	none
CCCCn1c(O)c(C(C)=NCCN2CCCCC2)c(=O)[nH]c1=O	none | TMEM16A reconf inactive | HEK293 Ca mobil inactive | YFP-HEK293 quench inactive | ClC-1 inh inactive
CC(C)N1OC2CC1c1nc3ccccc3n1C2 (centres undefined)	ANO1 block 25 | TMEM16A reconf inactive | HEK293 Ca mobil inactive | YFP-HEK293 quench inactive | ClC-1 inh inactive
COc1ccc(/C=N\N=C(N)N)cc1	none
COCCCNC(=O)c1c(N)n(Cc2ccco2)c2nc3ccccc3nc12	none
CC(C)=CCc1c(O)cc2c(c1O)C(=O)CC(c1ccc(O)cc1)O2 (centres undefined)	ANO1 block 100, CSC inhib 99 (no result: Beta cell apopt) | TMEM16A reconf inactive | HEK293 Ca mobil inactive | YFP-HEK293 quench inactive | ClC-1 inh inactive
CC(C)(C)c1cc(OC(=O)Cc2ccccc2)ccc1O	MC4R barr agon 10 | MC4R barr conf inactive | MOR DOR agonist inactive
CCCNC(=O)c1c(N)n(Cc2ccco2)c2nc3ccccc3nc12	none (no result: MC4R antagonist, TMEM16A act, MC4R barr agon) | TMEM16A reconf inactive | HEK293 Ca mobil inactive | YFP-HEK293 quench inactive | ClC-1 inh inactive
CCOC(=O)c1c(-c2ccc(OC)cc2)oc2ccc(OC(=O)N(C)C)cc12	ANO1 block 100, CSC inhib 76 | TMEM16A reconf inactive | HEK293 Ca mobil inactive | YFP-HEK293 quench inactive | ClC-1 inh inactive
CCCCCCC(C)(C)c1ccc([C@@H]2C[C@H](O)CC[C@H]2CCCO)c(O)c1	ANO1 block 100, CSC inhib 103 | TMEM16A reconf inactive | HEK293 Ca mobil inactive | YFP-HEK293 quench inactive | ClC-1 inh inactive
CC12CC[C@H]3[C@@H](CCC4(O)C[C@H](O)CCC34/C=N/NC(=O)Cc3ccccc3)C1(O)CCC2C1=CC(=O)OC1 (some centres undefined)	none
Cc1ccc(-n2c(C)cc(/C=C3/C(=O)NC(=O)N(Cc4ccco4)C3=O)c2C)cc1	none (no result: CSC inhib)
Cc1cc(OC(=O)c2ccco2)c2c3c(c(=O)oc2c1)CCCC3	ANO1 block 100 (no result: Beta cell apopt) | TMEM16A reconf inactive | HEK293 Ca mobil inactive | YFP-HEK293 quench inactive | ClC-1 inh inactive
C=C1C(=O)OC2CC(C)C3C=CC(=O)C3(C)C(O)C12 (centres undefined)	none (no result: Beta cell apopt, ANO1 block, CSC inhib)
CCN1CCN(CC(c2ccccc2)c2ccccc2)CC1	none
Nc1ccc(C2(c3ccc(N)cc3)c3ccccc3-c3ccccc32)cc1	MC4R barr agon 70 | MC4R barr conf 45 | MOR DOR agonist inactive
CCN(CC)c1ccc(N=Cc2c(O)n(Cc3ccco3)c(=O)[nH]c2=O)cc1	MC4R barr agon 11 | MC4R barr conf inactive | MOR DOR agonist inactive
Brc1ccc(Oc2cc(Br)c(Br)cc2Br)c(Br)c1	none (no result: ANO1 block)
O=P(NC(c1ccccc1)c1ccccc1)(Oc1ccccc1)Oc1ccccc1	MC4R barr agon 11 | MC4R barr conf inactive | MOR DOR agonist inactive
